In the library only some 5.1% were active in any assay of this set; here they are far more common.
NF-kB neuron act – raises NF-kB expression in human neuronal cells; fold change at 12.5 µM; NF-kB reporter expression; active compounds read high; hit rate 1.6% among 190,000; in the data active = fold change above about 3.3
STAT3 act – increases IL-6 driven STAT3 reporter signal; U3A cells, IL-6 STAT3-luciferase reporter, luminescence; 100% = signal with IL-6 EC80 alone; activation (% of control), % at 5.6 µM; hit rate 0.91% among 190,000;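 active = activation above the screen-wide mean of compound activation plus 3 SD, cut at about 130% in these data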
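Material: human U3A cells carrying STAT3-luciferase construct. Measured by: reporter luminescence signal. Timing: compound 1 h, then IL-6 6 h at 37 °C.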
STAT1 blocker – STAT1 signaling inhibition; NIH 3T3 STAT1-luciferase reporter, IFN-gamma, luminescence; inhibition, % at 5.5 µM; hit rate 0.35% among 200,000; AID 920;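 active = inhibition above a set limit, the mean inhibition across all tested compounds plus 3 SD, cut at about 34% in these data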
STAT1 act – STAT1 signaling activation; activation (% of control), % at 5.5 µM; hit rate 2.6% among 200,000; NIH 3T3 STAT1-luciferase reporter, IFN-gamma, luminescence; 100% = IFN-gamma alone, no compound; AID 932;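 active = activation above the screen-wide mean activation plus 3 SD, cut at about 130% in these data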
APP 5'UTR act – activates APP 5'UTR luciferase reporter; hit rate 1% among 190,000; SH-SY5Y APP 5'UTR luciferase reporter, luminescence; zero percent = DMSO vehicle wells; activation, % at 2 µM;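 active = activation above a set limit, based on mean plus 3 SD of controls, cut at about 140% in these data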
STAT3 inh-1 – inhibitors of IL-6 induced STAT3 signaling; U3A cells, IL-6 STAT3-luciferase reporter, luminescence; host cell line lacks STAT1; inhibition, % at 5.5 µM; hit rate 0.89% among 190,000;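 active = inhibition above the mean inhibition across all screened compounds plus 3 SD, cut at about 44% in these data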
STAT3 inh-2 – confirmation of STAT3 signaling inhibitors | hit rate 45% among 1,200 | shares compounds with STAT3 inh-1 | inhibition, % at 5.7 µM | U3A cells, IL-6 STAT3 luciferase reporter, luminescence; cell line lacks STAT1 | AID 1265;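 active = inhibition above the hit cutoff computed for the primary STAT3 screen, cut at about 44% in these data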
NFkB inh STAT3ct – inhibits NF-kappaB, counter-screen to STAT3 inhibitors | shares compounds with STAT3 inh-1 | HEK293T NF-kB luciferase reporter, TNF-alpha induced | inhibition, % at 5.7 µM | hit rate 36% among 1,200 | AID 1308;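 active = inhibition above the mean of solvent-only control wells plus 3 SD, cutoff set per campaign, cut at about 13% in these data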
STAT1 inh STAT3c – STAT1 inhibition in STAT3 inhibitor counter-screen. shares compounds with STAT3 inh-1. NIH 3T3 STAT1-luciferase reporter, IFN-gamma induced, luminescence. inhibition, % at 5.7 µM. hit rate 27% among 1,200;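 active = inhibition above the mean plus 3 SD of solvent-only control wells, limit set per screening run, cut at about 16% in these data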
Each line names hits and unclear results; the compound was inactive in the other large screens (follow-up assays come after a bar, where shown).

CC12CCC(C/C1=N/OC(=O)c1cccc([N+](=O)[O-])c1)C2(C)C (stereo not drawn)	none
COC(=O)COc1ccc(S(=O)(=O)NCc2ccncc2)cc1	STAT3 inh-1 63 | STAT3 inh-2 54 | NFkB inh STAT3ct inactive | STAT1 inh STAT3c 19
CCCOC(=O)c1ccc(NC(=O)COC)cc1	none
O=C(NC1CCCCCCC1)c1cc(COc2ccc3ncccc3c2)on1	STAT3 inh-1 79 | STAT3 inh-2 75 | NFkB inh STAT3ct 27 | STAT1 inh STAT3c 17
CS(=O)(=O)c1ccc2nc(NC(=O)c3cccs3)sc2c1	STAT3 inh-1 59 | STAT3 inh-2 inactive | NFkB inh STAT3ct inactive | STAT1 inh STAT3c inactive
FC(F)(F)c1ccc(N2CCN(c3cc(-c4ccccc4)nc4ncnn34)CC2)nc1	STAT3 inh-1 48.1 | STAT3 inh-2 46.2 | NFkB inh STAT3ct 14.9 | STAT1 inh STAT3c 27.2
O=C(NC1c2ccccc2-c2ccccc21)N1CCCCC1	STAT3 inh-1 52 | STAT3 inh-2 inactive | NFkB inh STAT3ct 17 | STAT1 inh STAT3c inactive
Cc1nc(-c2ccc(NC(=O)c3ccccc3)cc2)cs1	NF-kB neuron act 7.5, APP 5'UTR act 184, STAT3 inh-1 71 | STAT3 inh-2 inactive | NFkB inh STAT3ct inactive | STAT1 inh STAT3c inactive
O=C(Nc1ccc(S(=O)(=O)N2CCCCC2)cc1)c1ccc(CN2CCOCC2)cc1	STAT3 inh-1 83 | STAT3 inh-2 80 | NFkB inh STAT3ct 29 | STAT1 inh STAT3c inactive
N/C(=N\OC(=O)/C=C/c1ccccc1)c1ccncc1	none
Cc1cc(=O)oc2cc(Oc3ccc([N+](=O)[O-])cc3[N+](=O)[O-])ccc12	none
O=C1C2C3c4ccccc4C(c4ccccc43)C2c2nc3ccccc3n21 (stereo not drawn)	STAT3 inh-1 64.2 | STAT3 inh-2 58.7 | NFkB inh STAT3ct inactive | STAT1 inh STAT3c inactive
CCCC(=O)N(c1ccc(C(=O)O)cc1)c1nc(-c2ccccc2)c(C)s1	none (no result: NF-kB neuron act)
Cn1c(N=Nc2ccccc2)nc2ccccc21	NF-kB neuron act 3.63, STAT1 act 131.0, APP 5'UTR act 179.5, STAT3 inh-1 51.3 | STAT3 inh-2 inactive | NFkB inh STAT3ct inactive | STAT1 inh STAT3c inactive
Cc1ccc(C)c(NC(=O)CSc2nc3ccc(N4C(=O)c5ccccc5C4=O)cc3s2)c1	none
COc1ccc(N(C(=O)CCl)C(C(=O)NCCc2ccccc2)c2cccs2)cc1 (stereo not drawn)	STAT3 inh-1 62.0 | STAT3 inh-2 92.4 | NFkB inh STAT3ct inactive | STAT1 inh STAT3c 20.9
Cc1ccc(COC(=O)c2nn(C)c(=O)c3ccccc23)cc1	STAT3 inh-1 52 | STAT3 inh-2 47 | NFkB inh STAT3ct 17 | STAT1 inh STAT3c 21
COc1ccc(C(=O)NCCSCc2ccccc2C)cc1	none
COc1ccccc1Nc1ccc(C(=O)NCc2cccs2)cn1	none
COC(=O)c1ccc(N=NN2CCOCC2)cc1	none
COc1ccc(N=C2SC(C(=O)Nc3ccc(OC)cc3)CC(=O)N2CCN2CCOCC2)cc1 (stereo not drawn)	none
O=C(O)CNS(=O)(=O)c1ccc(Br)s1	none
COC(=O)c1ccc(-c2nc3ccc(C)cc3o2)cc1	NF-kB neuron act 7, STAT3 inh-1 68 | STAT3 inh-2 inactive | NFkB inh STAT3ct inactive | STAT1 inh STAT3c inactive
COc1cccc(COc2cc3ccccc3nc2C)c1	STAT3 inh-1 80.4 | STAT3 inh-2 76.2 | NFkB inh STAT3ct 20.6 | STAT1 inh STAT3c inactive
COc1cccc(CNC(=O)CCC2CCCN(c3cc(C)nc(N4CCCC4)n3)C2)c1 (stereo not drawn)	none
O=C(Nc1cccnc1Cl)c1ccc2c(Cl)c3c(nc2c1)CCC3	NF-kB neuron act 5.9, STAT1 act 135, APP 5'UTR act 242, STAT3 inh-1 56 | STAT3 inh-2 inactive | NFkB inh STAT3ct inactive | STAT1 inh STAT3c inactive
Cc1ccc2nc(NC(=O)CCCc3nc4ccccc4s3)sc2c1	none

Screening results deposited in PubChem by several laboratories.
